Measured values published in ChEMBL document CHEMBL2429829, “Inhibitors of the aminoglycoside 6'-N-acetyltransferase type Ib [AAC(6')-Ib] identified by in silico molecular docking” (Bioorg Med Chem Lett, 2013).

Assay: Inhibition of aminoglycoside 6'-N-acetyltransferase Ib (unknown origin)-mediated acetylation expressed in Escherichia coli using kanamycin A and acetyl CoA as substrate at 100 uM preincubated for 10 mins followed by enzyme addition by spectrophotometric analysis relative to control
Summary of the method: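 Enzyme: thioredoxin-fused AAC(6′)-Ib, arabinose-induced in E. coli, partially purified by DEAE ion exchange. Reaction: 20 mM Tris pH 7.5, 0.2 mM DTNB, 50 μM acetyl CoA, 18 μM kanamycin A, compound at 100 μM in 10% DMSO. Mix held 10 min at room temperature before enzyme added. CoA–SH release read at 412 nm. Percent inhibition from initial velocities versus no-compound reactions; mean of three experiments.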

Row | Compound | inhibition [%]
1 | O=C(c1ccc(N2CCCCC2)cc1)N1CCC2c3ccccc3NC2[C@@H]1c1ccccn1 (some centres not stated) | 0
2 | Cc1nn(Cc2ccc(F)cc2)c(C)c1NC(=O)c1cc(-c2ccc(F)cc2)on1 | 0
3 | Cc1cccc(C)c1NC(=O)COc1ccc2c3c(c(=O)oc2c1)CCCCC3 | 0
4 | COc1ccc(F)cc1C(=O)C1CCCN(C(=O)c2ccc(Cn3cnnn3)cc2)C1 (configuration not stated) | 0
5 | O=C1[C@@H]2[C@H](C(=O)N1/N=C/c1ccccc1OCc1ccc(Cl)cc1)[C@@H]1C=C[C@H]2C1 | 12
6 | Cc1ccc(-c2csc(NC(=S)NC(=O)c3ccccc3Br)n2)cc1 | 0
7 | NC(=O)c1c(NC(=O)c2cc(-c3ccc4c(c3)OCO4)nc3ccccc23)sc2c1CCCCCC2 | 0
8 | O=C(c1cccc([N+](=O)[O-])c1)c1ccc2c(c1)C(=O)N(c1cccc(-c3nc4ccccc4o3)c1)C2=O | 0
9 | Cc1ncc(CNC2CCCc3nc(-c4ccccc4)ncc32)n1C (configuration not stated) | 0
10 | Cc1ccc(C(=O)COc2cccc(N3C(=O)[C@@H]4[C@H]5CC[C@H](C5)[C@@H]4C3=O)c2)cc1C | 0
11 | COC(=O)c1ccc(N2C(=O)NC(=O)/C(=C\c3ccccc3OCc3ccc(C(=O)O)cc3)C2=O)cc1 | 0
12 | Cc1ccc(N2C(=O)C[C@@H](N3CCN(c4nc5ccccc5s4)CC3)C2=O)c(C)c1 | 0
13 | CCc1cc(Br)ccc1N1C(=O)[C@H]2C3c4ccccc4C(c4ccccc43)[C@@H]2C1=O | 0
14 | O=c1oc2ccc(Br)cc2cc1C1=Nn2c(nc3ccccc3c2=O)SC1 | 0
15 | O=C(c1ccc2nc(C3CC3)oc2c1)N1CCC(CCc2ccccc2)CC1 | 0
16 | O=C(/C=C/c1cccc2ccccc12)N1CCN(CCN2C(=O)c3cccc4cccc(c34)C2=O)CC1 | 0
17 | O=C1C[C@H](c2ccc3cccc(O)c3n2)c2ccc(N3CCOC3=O)cc2N1 | 0
18 | Cc1c(O)cccc1C(=O)N1CCC[C@@H]1c1nc(-c2ccccc2)no1 | 0
19 | Cc1ccc(NC(=O)c2ccccc2N2C(=O)[C@@H]3[C@@H]4C=C[C@@H]([C@H]5C[C@@H]45)[C@@H]3C2=O)cc1C | 0

Row | Compound | inhibition [%]
20 | O=C1c2cccc3cccc(c23)C(=O)N1CCCc1nc2sc3c(c2c(=O)[nH]1)CCCC3 | 0
21 | CC(C)(NC(=O)CCn1ccc(=O)[nH]c1=O)c1cccc2ccccc12 | 0
22 | Cc1c(C(=O)Nc2ccc3c(c2)Cc2ccccc2-3)cccc1[N+](=O)[O-] | 0
23 | COc1cccc(Nc2nc(C3(C)CC4(CC(C)OC4=O)C(=O)O3)cs2)c1 (configuration not stated) | 0
24 | Cc1ccc2c(c1)CCCN2C(=O)c1cc(-c2ccc3c(c2)OCO3)nc2ccccc12 | 10
25 | O=C1NC(=O)N(c2ccc3c(c2)OCO3)C(=O)/C1=C/c1ccc(-c2ccc(F)cc2)o1 | 0
26 | CN1C(=O)c2ccc(NC(=O)[C@H]3CC(=O)N(c4ccccc4)C3)cc2C1=O | 0
27 | Cn1c(COc2nnc(-c3ccccc3)c3ccccc23)nc2ccccc21 | 0
28 | Cc1ccc2nc(C)cc(C(=O)OCC(=O)c3ccc(-c4ccccc4)cc3)c2c1 | 0
29 | CC[C@H](C1=NN2C(=N)/C(=C\c3ccc(-c4cccc(C(=O)O)c4)o3)C(=O)N=C2S1)c1ccccc1 | 0
30 | O=C(Nc1ccc2c(c1)C(=O)c1ccccc1C2=O)c1cccc([N+](=O)[O-])c1 | 0
31 | c1ccc2oc(-c3nn4c(-c5ccncc5)nnc4s3)cc2c1 | 0
32 | O=C(Nc1ccccc1)c1ccccc1/N=C/c1ccc(/C=N/c2ccccc2C(=O)Nc2ccccc2)cc1 | 0
33 | O=C(Nc1nccs1)c1cccc(N2C(=O)c3cccc4c([N+](=O)[O-])ccc(c34)C2=O)c1 | 0
34 | Cc1ccc(C(=O)O)cc1NC(=S)NC(=O)c1cccc2c(Br)cccc12 | 0
35 | O=C(Nc1ccccc1N1CCCCC1)c1cccc(-c2cc3ccccc3oc2=O)c1 | 0
36 | Cc1ccc2nc(N3C(=O)c4cccc5cccc(c45)C3=O)sc2c1 | 0
37 | O=C(c1ccc2c3c(cccc13)CC2)[C@H]1CCCN(C(=O)c2cn3ccccc3n2)C1 | 0
